The source made the active and inactive calls. The rule behind the calls is not given here.
Assays:
Homo sapiens = species on record: Homo sapiens; test: (§1) Induction of apoptosis in human MCF-7TN-R cells at 2 times IC50 determined from MTT assay after 24 hrs by ELISA relative to control; format: functional
In short: (§2)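 MCF-7TN-R cells at 7500–10,000 per well in phenol-free DMEM adhered 24 h, then treated 24 h at twice the MTT-derived IC50. DNA fragmentation read with cell death detection ELISA. Normalized to MTT viability on the same plate, duplicate on three occasions.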

[1] = Induction of apoptosis in human MCF-7TN-R cells assessed as caspase-9 activation at 2 times IC50 determined from MTT assay after 24 hrs by caspase Glo 9 assay relative to vehicle-treated control; format: functional
In short: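 MCF-7TN-R cells at 7500–10,000 per well in phenol-free DMEM adhered 24 h, then exposed 24 h at twice the MTT-derived IC50. Caspase-9 activity read by Caspase-Glo 9 luminescence, relative to DMSO vehicle. Triplicate on three occasions.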

[2] = Cytotoxicity against human MCF-7TN-R cells assessed as cell viability after 24 to 48 hrs by MTT assay; format: functional, cell-based
[3] = as §1; format: functional; in short: as §2
NCI/ADR-RES = test: Cytotoxicity against human NCI/ADR-RES cells assessed as cell viability after 72 hrs by CellTiter-Glo luminescence assay; format: functional, cell-based
In short: (§3)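 Cells grown overnight at 4000 per well in RPMI-1640 with 10% FBS, then treated with analogs for 72 h. Viability measured as luminescent ATP after incubation with CellTiter-Glo reagent. Three independent experiments.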

MCF7 [4] = test: Cytotoxicity against human MCF7 cells assessed as colony formation after 10 to 12 days by crystal violet staining assay; format: functional, cell-based
In short: (§4)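 Colony formation: 1000 cells per well in 10% DMEM, 24 h adhesion, then graded analog dilutions until colonies formed (generally 10–12 days). Fixed in 3% glutaraldehyde 30 min, stained 40 min with 0.2% crystal violet/20% methanol. Colonies over 30 cells hand-counted, normalized to DMSO control, IC50 from dose–response fit.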

MCF7 [5] = test: Cytotoxicity against human MCF7 cells assessed as cell viability after 24 hrs by MTT assay; format: functional, cell-based; details: MCF7, 24 h
In short: (§5)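 Cells seeded at 7500–10,000 per well in phenol-free DMEM and allowed 24 h to adhere. Exposed to graded analog concentrations (1 to 100 μM) for 24 h, then MTT added for 3–4 h. Formazan dissolved in 20% SDS/50% DMF for 24 h, absorbance read at 550 nm. Expressed as % of DMSO vehicle, run in quadruplicate on three occasions, IC50 from dose–response fit.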

[6] = Cytotoxicity against human MCF-7TN-R cells assessed as colony formation after 10 to 12 days by crystal violet staining assay; format: functional, cell-based; in short: as §4
MCF7 [7] = test: Cytotoxicity against human MCF7 cells assessed as cell viability after 72 hrs by CellTiter-Glo luminescence assay; format: functional, cell-based; details: MCF7, 72 h; in short: as §3
OVCAR-8 = test: Cytotoxicity against human OVCAR8 cells assessed as cell viability after 72 hrs by CellTiter-Glo luminescence assay; format: functional, cell-based; details: OVCAR-8, 72 h; in short: as §3
[8] = molecular target: T1, Ceramide glucosyltransferase (Homo sapiens) (UniProt Q16739); test: Inhibition of GCS in human NCI/ADR-RES cells assessed as decrease in ratio of glucosylceramide to ceramide level at IC50 after 4 hrs by TLC assay; format: cell-based
T1 sequence (whole entry): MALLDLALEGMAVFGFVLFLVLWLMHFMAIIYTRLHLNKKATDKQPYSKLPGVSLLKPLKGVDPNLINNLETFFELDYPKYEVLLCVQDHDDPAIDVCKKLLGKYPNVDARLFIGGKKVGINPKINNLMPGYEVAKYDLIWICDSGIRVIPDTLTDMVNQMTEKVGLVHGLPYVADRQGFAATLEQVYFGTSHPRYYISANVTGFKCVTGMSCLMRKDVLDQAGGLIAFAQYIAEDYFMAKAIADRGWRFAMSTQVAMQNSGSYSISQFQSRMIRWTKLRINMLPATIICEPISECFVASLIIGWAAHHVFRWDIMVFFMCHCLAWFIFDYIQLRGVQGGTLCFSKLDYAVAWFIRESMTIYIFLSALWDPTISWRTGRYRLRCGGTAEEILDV

MDA-MB-231 [9] = test: Cytotoxicity against human MDA-MB-231 cells assessed as cell viability after 24 hrs by MTT assay; format: functional, cell-based; details: MDA-MB-231, 24 h; in short: as §5
[10] = Cytotoxicity against human MCF7/DX cells assessed as cell viability after 72 hrs by CellTiter-Glo luminescence assay; format: functional, cell-based; in short: as §3
[11] = Cytotoxicity against human MCF-7TN-R cells assessed as cell viability after 24 hrs by MTT assay; format: functional, cell-based; in short: as §5
[12] = molecular target: T1, Ceramide glucosyltransferase (Homo sapiens); test: Inhibition of GCS in human OVCAR8 cells assessed as decrease in ratio of glucosylceramide to ceramide level at IC50 after 4 hrs by TLC assay; format: cell-based; details: OVCAR-8
MDA-MB-231 [13] = test: Cytotoxicity against human MDA-MB-231 cells assessed as colony formation after 10 to 12 days by crystal violet staining assay; format: functional, cell-based; in short: as §4

Structure (SMILES) | Activity (Homo sapiens) | fold change (FC) [1] | IC50 [2] [µM] | fold change (FC) [3] | IC50 (NCI/ADR-RES) [µM] | IC50 (MCF7 [4]) [µM] | IC50 (MCF7 [5]) [µM] | IC50 [6] [µM] | IC50 (MCF7 [7]) [µM] | IC50 (OVCAR-8) [µM] | Ratio [8] | IC50 (MDA-MB-231 [9]) [µM] | IC50 [10] [µM] | IC50 [11] [µM] | Ratio [12] | IC50 (MDA-MB-231 [13]) [µM]
CCCCCCCCCCCCC/C=C/[C@@H](O)[C@H](CO)NC(=O)CCCCCCC | Active | 1.18 | – | – | – | – | – | – | – | – | – | – | – | – | – | –
CCCCCCCCCCC/C=C/C=C/[C@@H](O)[C@H](CO)NC(=O)CCCCCCC | – | – | 11.3 | – | – | – | – | – | – | – | – | – | – | – | – | –
CCCCCCCCCC/C=C/C=C/C(=O)[C@H](CO)NC(=O)Cc1ccccc1 | – | 3.59 | – | 4.3 | 4.92 | 3.4 | 22 | 1.81 | 3.92 | 7.82 | 1 | 161 | 3.92 | 4.26 | 0.6 | 1.4
CCCCCCCCCCCCCCNC(=O)[C@H](CO)NC(=O)Cc1ccccc1 | – | – | – | – | – | 10.2 | 234 | 10.1 | – | – | – | – | – | 29 | – | 17.6
CCCCCCCCCCCCC/C=C/[C@@H](O)[C@H](CO)NC(=O)Cc1ccccc1 | – | – | – | – | – | 4.18 | 37.3 | 5.62 | – | – | – | 51.2 | – | 4.74 | – | 1.59
CCCCCCCCCC/C=C/C=C/[C@@H](O)[C@@H]1COC(C)(C)N1C(=O)OC(C)(C)C | – | – | – | – | – | 5.69 | 26.4 | 5.19 | – | – | – | 75.2 | – | 9.91 | – | 3.17
CCCCCCCCCC/C=C/C=C/C(=O)[C@@H]1COC(C)(C)N1C(=O)OC(C)(C)C | – | 1.86 | – | 3.09 | – | 5.07 | 3.91 | 1.85 | – | – | – | 17.2 | – | 4.05 | – | 1.45
CCCCCCCCCCCCCCNC(=O)[C@H](CO)/N=C/c1ccccc1 | – | – | – | – | 13.8 | – | – | – | 14.1 | 16.3 | 0.8 | – | 10.1 | – | 0.9 | –
